Experimental data pooled from the literature.
Compare with care: the assays were run in different laboratories.
Organism: Staphylococcus aureus
Observed: microbial growth

Cc1ccc2[nH]nc(-c3nnc(Nc4cc(Cl)cc(Br)c4)s3)c2c1
MIC (ATCC29213): 204 µg/mL

c1ccc(CSc2nc3ccccc3cc2CNCc2ccc(N3CCCCC3)cc2)cc1
MIC (broth dilution): > 128 µg/mL

[H]/N=C(\N/C(=N/[H])NCCCCCCNC(=N)NC(=N)Nc1ccc(Cl)cc1)Nc1ccc(Cl)cc1
MIC (ATCC33591 MRSA; drug-resistant strain): 1 µM

CN1CCN(CCNCc2cc3cc(-c4ccccc4)ccc3nc2SCc2ccccc2)CC1
MIC (broth dilution): 8 µg/mL

COc1c(N2C[C@@H]3CCCN[C@@H]3C2)c(F)cc2c(=O)c(C(=O)O)cn(C3CC3)c12
MIC (agar dilution; ATCC43300): 0.5 µg/mL

CC1(C)S[C@@H]2[C@H](NC(=O)[C@H](N)c3ccc(O)cc3)C(=O)N2[C@H]1C(=O)O
MIC (broth dilution; USA300): 64 µg/mL

Cc1ccc2[nH]nc(-c3nnc(Nc4ccc(O)cc4)s3)c2c1
MIC (ATCC29213): 18.3 µg/mL

CCCCCCC#Cc1cncc(-c2nnc(SCc3cc(C(F)(F)F)cc(C(F)(F)F)c3)n2CCCN)c1
MIC (broth dilution; ATCC29213): 4 µg/mL

CC1(C)S[C@@H]2[C@H](NC(=O)[C@H](N)c3ccccc3)C(=O)N2[C@H]1C(=O)O
MIC (agar dilution; ATCC25923): 0.5 µg/mL

CC(=O)OCC1=C(C(=O)O)N2C(=O)[C@@H](NC(=O)Cc3cccs3)[C@H]2SC1
MIC (broth dilution; ATCC25923): 6.25 µg/mL

CCCCCCC#Cc1cncc(-c2nnc(SCc3cc([N+](=O)[O-])cc([N+](=O)[O-])c3)n2CCCN)c1
MIC (broth dilution; MRSA): 8 to 16 µg/mL

CCN1CCC(CCNCc2cc3cc(-c4ccccc4)ccc3nc2SCc2ccccc2)CC1
MIC (broth dilution): 4 µg/mL

Cc1ccc2[nH]nc(-c3nnc(Nc4ccc(Br)cc4)s3)c2c1
MIC (ATCC29213): 154 µg/mL

CCCCCCC#Cc1cncc(-c2nnc(SCc3cc([N+](=O)[O-])cc([N+](=O)[O-])c3)n2C2CCNCC2)c1
MIC (broth dilution; ATCC29213): 8 µg/mL

CC(=O)NC[C@H]1CN(c2ccc(N3CCOCC3)c(F)c2)C(=O)O1
MIC (agar dilution; ATCC25923): 1 µg/mL

CCCCCCC#Cc1cncc(-c2nnc(SCc3ccc(Cl)cc3)n2CCCN)c1
MIC (broth dilution; MRSA): 4 to 8 µg/mL

COc1ccc(N2N=C(C(C)=O)SC2=C(C#N)C(=O)c2ccc(Nc3cnccn3)cc2)cc1
MIC (broth dilution; ATCC25923): 6.25 µg/mL

CCCCCCC#Cc1cncc(-c2nnc(SCc3ccc([N+](=O)[O-])o3)n2CCCN)c1
MIC (broth dilution; MRSA): > 64 µg/mL

CNC(C)C1CCC(N)C(OC2C(N)CC(N)C(OC3OCC(C)(O)C(NC)C3O)C2O)O1 (stereo not drawn)
MIC (broth dilution): 2 µg/mL

C[C@@H](O)[C@H]1C(=O)N2C(C(=O)O)=C(S[C@@H]3CN[C@H](C(=O)N(C)C)C3)[C@H](C)[C@H]12
MIC (ATCC29213 MSSA; drug-resistant strain): 0.06 µg/mL

CC(=O)c1ccc2cc(S(=O)(=O)NCc3ccccc3)ccc2c1
MIC (broth dilution; ATCC25923): 40000 µg/mL

CN[C@H](CC(C)C)C(=O)N[C@H]1C(=O)N[C@@H](CC(N)=O)C(=O)N[C@H]2C(=O)N[C@H]3C(=O)N[C@H](C(=O)N[C@H](C(=O)O)c4cc(O)cc(O)c4-c4cc3ccc4O)[C@H](O)c3ccc(c(Cl)c3)Oc3cc2cc(c3O[C@@H]2O[C@H](CO)[C@@H](O)[C@H](O)[C@H]2O[C@H]2C[C@](C)(N)[C@H](O)[C@H](C)O2)Oc2ccc(cc2Cl)[C@H]1O
MIC (broth dilution; ATCC29213): 0.67 µM

COc1c(N2C[C@@H]3CCCN[C@@H]3C2)c(F)cc2c(=O)c(C(=O)O)cn(C3CC3)c12
MIC (broth dilution; ATCC33591 MRSA): 0.125 µg/mL

CN(C)[C@@H]1C(O)=C(C(N)=O)C(=O)[C@@]2(O)C(O)=C3C(=O)c4c(O)cccc4[C@@](C)(O)[C@H]3C[C@@H]12
MIC (broth dilution; ATCC25923; 16 h): 3.1 µM

CN1CCN(CCNCc2cc3cc(Br)ccc3nc2SCc2ccccc2)CC1
MIC (broth dilution): 16 µg/mL

CN[C@H](CC(C)C)C(=O)N[C@H]1C(=O)N[C@@H](CC(N)=O)C(=O)N[C@H]2C(=O)N[C@H]3C(=O)N[C@H](C(=O)N[C@H](C(=O)O)c4cc(O)cc(O)c4-c4cc3ccc4O)[C@H](O)c3ccc(c(Cl)c3)Oc3cc2cc(c3O[C@@H]2O[C@H](CO)[C@@H](O)[C@H](O)[C@H]2O[C@H]2C[C@](C)(N)[C@H](O)[C@H](C)O2)Oc2ccc(cc2Cl)[C@H]1O
MIC (agar dilution; ATCC43300): 2 µg/mL

O=C(N[C@H](CO)[C@H](O)c1ccc([N+](=O)[O-])cc1)C(Cl)Cl
MIC (broth dilution; ATCC25923): 6.25 µg/mL

N[C@@H](Cc1c[nH]c2ccc(Cl)cc12)C(=O)O
MIC (NEWMAN; 18 h): 200 µM

CC(=O)NC[C@H]1CN(c2ccc(N3CCOCC3)c(F)c2)C(=O)O1
MIC (broth dilution; USA300): 1 µg/mL

CC[C@H]1OC(=O)[C@H](C)[C@@H](O[C@H]2C[C@@](C)(OC)[C@@H](O)[C@H](C)O2)[C@H](C)[C@@H](O[C@@H]2O[C@H](C)C[C@H](N(C)C)[C@H]2O)[C@](C)(O)C[C@@H](C)CN(C)[C@H](C)[C@@H](O)[C@]1(C)O
MIC (ATCC29213): < 98 µg/mL

CC[C@H]1OC(=O)[C@H](C)[C@@H](O[C@H]2C[C@@](C)(OC)[C@@H](O)[C@H](C)O2)[C@H](C)[C@@H](O[C@@H]2O[C@H](C)C[C@H](N(C)C)[C@H]2O)[C@](C)(O)C[C@@H](C)CN(C)[C@H](C)[C@@H](O)[C@]1(C)O
MIC (broth dilution; ATCCBAA44 BAA44): > 64 µg/mL

C=C[C@]1(C)C[C@@H](OC(=O)CS[C@@H]2C[C@H]3CC[C@@H](C2)N3C)[C@]2(C)[C@H](C)CC[C@]3(CCC(=O)[C@H]32)[C@@H](C)[C@@H]1O
MIC (agar dilution; ATCC29213): 0.0625 µg/mL

COc1ccc(-n2nc(C(=O)c3ccc(Nc4cnccn4)cc3)sc2=N)cc1
MIC (broth dilution; ATCC25923): 6.25 µg/mL

CCC[C@@H]1C[C@@H](C(=O)N[C@@H]([C@H]2O[C@H](SC)[C@H](O)[C@@H](O)[C@H]2O)[C@@H](C)O)N(C)C1
MIC (broth dilution; ATCCBAA44 BAA44): > 64 µg/mL

O=C(N[C@H](CO)[C@H](O)c1ccc([N+](=O)[O-])cc1)C(Cl)Cl
MIC (broth dilution): 64 µg/mL

CCCCCCCCCCCC[N+](C)(C)Cc1ccccc1
MIC (MRSA USA300; drug-resistant strain): 8 µM

Cc1ccc2[nH]nc(-c3nnc(Nc4ccc(F)cc4)s3)c2c1
MIC (ATCC29213): 18.3 µg/mL

CC[C@H]1OC(=O)[C@H](C)[C@@H](O[C@H]2C[C@@](C)(OC)[C@@H](O)[C@H](C)O2)[C@H](C)[C@@H](O[C@@H]2O[C@H](C)C[C@H](N(C)C)[C@H]2O)[C@](C)(O)C[C@@H](C)/C(=N\OCOCCOC)[C@H](C)[C@@H](O)[C@]1(C)O
MIC (agar dilution; ATCC43300): 16 µg/mL

CCCCCCCCN=c1ccn(CCCCCCCCCCn2ccc(=NCCCCCCCC)cc2)cc1
MIC (ATCC33591 MRSA; drug-resistant strain): 1 µM
